From PubChem BioAssay
A selection: hits, their analogues and other compounds. The true share with any hit is near 3.7%.
KCNQ1 pot: potentiates or activates the human KCNQ1 potassium channel; P51787; CHO-K1 KCNQ1, thallium flux FluxOR fluorescence; hits give high values; B-score at 10 µM; actives 0.35% (n = 310,000);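 active = fluorescence ratio B-score, a plate-corrected score, at least three library SD, with initial intensity B-score within 5 SD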
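Material: CHO-K1 cells stably expressing KCNQ1. Medium: assay buffer for compound exposure, DMSO matched across wells. Reagent: K+/Tl+ depolarizing stimulus. Compound dosing: single-concentration screen. Times: 37 °C overnight plating, 90-min dark dye load, 20-min compound pretreatment. Technique: FluxOR Tl+ flux fluorescence.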
hERG rescue: hERG (human) protection from proarrhythmic block | Q12809 | CHO-hERG, FluxOR thallium flux, dofetilide IC70 present | activation (rescue from dofetilide block), less the hit threshold, % at 10 µM | actives 0.51% (n = 310,000) | AID 1511;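 active = activation above the mean of controls blocked by dofetilide plus 5 SD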;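 note: thallium influx through hERG after potassium depolarization seen as dye fluorescence rise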
Kir21 block: Kir2.1 (mouse) channel inhibition; P35561; HEK293-Kir2.1, FluxOR thallium flux fluorescence; hits give low values; B-score at 10 µM; actives 0.85% (n = 310,000);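 active = fluorescence ratio B-score at or below minus 3 SD of library scores, with starting-brightness B-score within 2 SD, cut at about -4.2 in these data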;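 note: channel flux triggered by added potassium and thallium sulfate stimulus; B-score of peak minus minimum fluorescence over baseline after thallium stimulus; more negative B-score means stronger Kir2.1 block with less thallium influx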
Target sequence (P35561 whole entry, looked up): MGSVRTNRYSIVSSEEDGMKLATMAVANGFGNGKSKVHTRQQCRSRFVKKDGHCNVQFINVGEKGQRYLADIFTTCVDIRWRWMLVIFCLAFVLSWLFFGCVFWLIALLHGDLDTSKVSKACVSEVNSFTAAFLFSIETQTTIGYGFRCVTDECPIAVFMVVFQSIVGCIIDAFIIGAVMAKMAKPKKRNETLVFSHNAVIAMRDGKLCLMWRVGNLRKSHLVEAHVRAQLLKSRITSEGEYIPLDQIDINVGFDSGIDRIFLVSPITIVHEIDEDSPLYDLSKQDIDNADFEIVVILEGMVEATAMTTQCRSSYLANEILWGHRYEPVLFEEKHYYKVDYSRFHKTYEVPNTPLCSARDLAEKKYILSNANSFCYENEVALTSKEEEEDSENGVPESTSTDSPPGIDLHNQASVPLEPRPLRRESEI
KCNK3 block: human KCNK3 channel inhibition, primary screen. B-score at 10 µM. CHO-KCNK3 thallium flux, FluxOR fluorescence; hits give low values. O14649. actives 0.84% (n = 340,000);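 active = B-score under library mean minus 4 SD, starting fluorescence ratio at most library mean plus 5 SD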;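 note: more negative B-score means stronger inhibition of thallium flux through KCNK3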
KCNK9 block: blocks the human KCNK9 two-pore domain potassium channel; Q9NPC2; actives 1.2% (n = 310,000); HEK293 KCNK9, FluxOR thallium flux fluorescence; hits give low values; B-score at 10 µM; AID 488922;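 active = ratio B-score over 3 SD below the library mean, with starting fluorescence within 5 SD of its mean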;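 note: negative B-score means less thallium flux so channel inhibition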
KCNQ1 inh: human KCNQ1 channel inhibition. P51787. CHO-K1 KCNQ1, FluxOR thallium flux fluorescence; hits give high values. B-score at 10 µM. actives 1.3% (n = 310,000). AID 2642;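 active = compounds whose thallium flux B-score, printed positive for inhibition, exceeds three library SD while starting fluorescence stays within three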;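 note: channel opened by potassium depolarization with thallium stimulus after 20 min compound exposure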
KCNQ1 block val: human KCNQ1 channel inhibition, validation assay. shares compounds with KCNQ1 inh. KCNQ1 cell line, FluxOR thallium flux fluorescence. inhibition, % at 10 µM. actives 93% (n = 1,600). AID 588353;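 active = primary screen active, with duplicate mean exceeding buffer control mean plus 3 SD of buffer wells, cut at about 28% in these data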;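 note: 0% = buffer control ratio and 100% = XE991 inhibitor control ratio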
CHO KCNQ1 ctr: KCNQ1 inhibitor counter-screen hit in parental CHO cells; actives 21% (n = 1,600); AID 588366; parental CHO-K1, FluxOR thallium flux fluorescence ratio; hits give low values; zero means no signal rise above baseline; fluorescence ratio (Tl flux) at 10 µM; shares compounds with KCNQ1 inh;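 active = mean of duplicate thallium-flux fluorescence ratios in parental host cells more than 5 SD below the buffer control mean, cut at about 0.38 in these data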;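 note: ratio is peak minus minimum fluorescence divided by baseline fluorescence; actives read low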
KCNQ1 ephys val: human KCNQ1 inhibition validated by electrophysiology. shares compounds with KCNQ1 inh. KCNQ1-CHO cells, automated patch clamp current. calls only at 10 µM. actives 20% (n = 490);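 active = KCNQ1 current drop exceeding 3 SD of negative control wells, seen in both duplicate runs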;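 note: steady state current during a 2 s step from -80 to +40 mV; negative values mean current inhibition and positive values mean potentiation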
KCNQ2 spec: rat KCNQ2 inhibition in KCNQ1 inhibitor specificity screen | shares compounds with KCNQ1 inh | KCNQ2 cells, FluxOR thallium flux fluorescence | inhibition, % at 10 µM | actives 71% (n = 1,600);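 active = mean percent inhibition of the KCNQ2 thallium signal more than 5 SD above the buffer-only control wells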;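 note: KCNQ2 expressed in CHO cells; 0% = buffer control wells and 100% = XE-991 inhibitor control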
KCNQ1-KCNE1 inh: human KCNQ1/KCNE1 inhibition in KCNQ1 specificity screen; AID 652147; inhibition, % at 10 µM; actives 77% (n = 1,600); shares compounds with KCNQ1 inh; KCNQ1/KCNE1 cells, FluxOR thallium flux fluorescence;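 active = mean percent inhibition of duplicate wells above the buffer-only control mean plus 3 SD of those controls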;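 note: 0% = buffer only wells and 100% = XE-991 inhibitor control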
Starred values were filed as active, the others as inactive; i = inactive; · = no result shown; + = active, no number.

SMILES	KCNQ1 pot	hERG rescue	Kir21 block	KCNK3 block	KCNK9 block	KCNQ1 inh	KCNQ1 block val	CHO KCNQ1 ctr	KCNQ2 spec	KCNQ1-KCNE1 inh	others
CCNc1nc(SCCOc2ccc(C)cc2)nc(N(C)C)n1	i	-11.3	-0.42	i	i	i	·	·	·	·
COC(=O)C1=C(C)N(Cc2ccccc2)C(=NCCc2cccnc2)N[C@H]1c1ccc(Br)cc1	·	·	·	i	·	·	·	·	·	·
Cc1ccc(CN(C)CC(=O)Nc2ccc3c(c2)CCC3)cc1	i	-10.0	-1.89	i	i	6*	83.0*	0.394	86.3%*	89.5%*
OCCN=C1CCCc2c1[nH]c1ccc(Br)cc21	i	-9.6	0.77	i	i	i	·	·	·	·
S=C(NCc1ccc(Cl)cc1Cl)NC1CCCCC1	i	-15.3	0.18	i	i	7*	151.5*	0.457	64.7%*	i	KCNQ1 ephys val=+
CC(C)(C)c1nc(NC(=O)Nc2ccccc2)sc1Br	i	-14.2	0.77	i	i	7*	91.5*	0.509	i	69.0%*	KCNQ1 ephys val=i
CCN1CCN(C(=O)c2ccc3nc(-c4ccccc4)c(-c4ccccc4)nc3c2)CC1	i	-12.7	0.03	i	i	i	·	·	·	·
CSc1ncc(C(C)=O)c(C)n1	i	-7.5	-1.06	i	i	i	·	·	·	·
COC(=O)C(CCSC)NC(=O)C12CC3CC(CC(C3)C1)C2 (stereo unspecified)	i	0.0	0.85	i	i	i	·	·	·	·
O=C(c1cc2nc(-c3ccccc3)cc(C(F)(F)F)n2n1)N1CCOCC1	i	-1.0	-0.48	i	i	i	·	·	·	·
Cc1ccc(-c2nc3ccccc3nc2-c2ccccc2)cc1	i	-5.3	0.04	i	i	15*	88.5*	0.406	108.0%*	152.5%*	KCNQ1 ephys val=+
COc1ccc(N(C(=O)c2snc(C(N)=O)c2N)C(C(=O)NCc2ccc(F)cc2)c2ccc(O)cc2)cc1 (stereo unspecified)	i	-10.2	-1.51	i	i	i	·	·	·	·
CC1CCN(c2oc(Cc3cccc4ccccc34)nc2C#N)CC1	i	-7.8	-0.01	i	i	8*	99.0*	0.388	101.3%*	111.5%*
COc1ccc(-c2cc(-c3ccccc3)nc(Cl)n2)cc1OC	i	-5.5	1.01	i	i	8*	131.0*	0.45	128.0%*	166.0%*	KCNQ1 ephys val=i
O=C(COc1ccccc1)Nc1nnc(-c2ccc3c(c2)CCCC3)o1	i	-17.1	-2.13	i	i	i	·	·	·	·
CCN(CC)c1nc2ccccc2nc1C(C#N)C(=O)NCCCOC (stereo unspecified)	i	-4.4	0.4	i	i	i	·	·	·	·
COCc1cc(=O)n2[nH]c(-c3cccs3)cc2n1	i	-5.3	-0.92	i	i	i	·	·	·	·
O=C(c1cnn2c(C(F)F)cc(-c3ccccc3)nc12)N1CCOCC1	i	-3.3	-0.74	i	i	i	·	·	·	·
COc1ccc(S(=O)(=O)N2CCc3ccccc32)cc1C(=O)NCc1ccco1	·	·	·	i	·	·	·	·	·	·
